ChEMBL document CHEMBL4330145, “Discovery of the Cyclic Lipopeptide Gacamide A by Genome Mining and Repair of the Defective GacA Regulator in Pseudomonas fluorescens Pf0-1” (2019)
≈ marks a conversion by molar mass, not a printed value. Calls of active or inactive are those of the source. The calls are words filed in the database; no cut-off is given here.

Legend:
[1] = tested on: Staphylococcus aureus; test: Antibacterial activity against methicillin sensitive Staphylococcus aureus isolate 5185 after 24 hrs by agar diffusion assay; assay type: functional, organism-based
Method in brief: (§1)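 Plates of Columbia agar with 5% sheep blood were overlaid with 3 mL tryptic soy soft agar seeded with a TSB suspension of the test strain. Compound was diluted in DMSO to 1 mg/mL, and 3 μL was spotted on the agar surface. The inhibition-zone diameter was measured after 24 h at 37 °C. Clinical isolates were kept on Mueller−Hinton or blood agar.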

[2] = tested on: Stenotrophomonas maltophilia; test: Antibacterial activity against Stenotrophomonas maltophilia isolate O-16451 after 24 hrs by agar diffusion assay; assay type: functional, organism-based; method in brief: as §1
[3] = tested on: Staphylococcus simulans; test: Antibacterial activity against Staphylococcus simulans isolate 22 after 24 hrs by agar diffusion assay; assay type: functional, organism-based; method in brief: as §1
[4] = tested on: Micrococcus luteus; test: Antibacterial activity against Micrococcus luteus ATCC 4698 after 24 hrs by agar diffusion assay; assay type: functional, organism-based; conditions: NCTC 2665
[5] = tested on: Staphylococcus aureus; test: Antibacterial activity against methicillin-resistant Staphylococcus aureus isolate LT-1338 after 24 hrs by agar diffusion assay; assay type: functional, organism-based
Method in brief: (§2)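 Agar diffusion: 5% sheep blood Columbia agar plates overlaid with 3 mL tryptic soy soft agar seeded with a TSB suspension of the clinical isolate. Compound diluted in DMSO to 1 mg/mL, and 3 μL spotted on the agar surface. Inhibition zone diameter measured after 24 h at 37 °C. Strains were maintained on Mueller−Hinton or blood agar.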

[6] = tested on: Listeria welshimeri; test: Antibacterial activity against Listeria welshimeri DSM 20650 after 24 hrs by agar diffusion assay; assay type: functional
[7] = tested on: Klebsiella pneumoniae subsp. ozaenae; test: Antibacterial activity against Klebsiella pneumoniae subsp. ozaenae isolate I-10910 after 24 hrs by agar diffusion assay; assay type: functional, organism-based; method in brief: as §1
[8] = tested on: Agrobacterium tumefaciens; test: Antibacterial activity against Agrobacterium tumefaciens C58 after 24 hrs by agar diffusion assay; assay type: functional, organism-based
[9] = tested on: Candida albicans; test: Antifungal activity against Candida albicans isolate I-11134 after 24 hrs by agar diffusion assay; assay type: functional, organism-based
[10] = tested on: Staphylococcus aureus; test: Antibacterial activity against Staphylococcus aureus after 24 hrs by agar diffusion assay; assay type: functional, organism-based
[11] = tested on: Corynebacterium xerosis; test: Antibacterial activity against Corynebacterium xerosis after 24 hrs by agar diffusion assay; assay type: functional, organism-based
[12] = tested on: Candida albicans; test: Antifungal activity against Candida albicans isolate I-11301 after 24 hrs by agar diffusion assay; assay type: functional, organism-based
[13] = tested on: Staphylococcus epidermidis; test: Antibacterial activity against methicillin-resistant Staphylococcus epidermidis isolate LT-1324 after 24 hrs by agar diffusion assay; assay type: functional, organism-based; method in brief: as §2
[14] = tested on: Staphylococcus aureus; test: Antibacterial activity against Staphylococcus aureus isolate 133 after 24 hrs by agar diffusion assay; assay type: functional, organism-based; method in brief: as §1
[15] = tested on: Staphylococcus aureus; test: Antibacterial activity against methicillin sensitive Staphylococcus aureus isolate I-11574 after 24 hrs by agar diffusion assay; assay type: functional, organism-based; method in brief: as §1
[16] = tested on: Erwinia amylovora; test: Antibacterial activity against Erwinia amylovora Ea153 after 24 hrs by agar diffusion assay; assay type: functional, organism-based
[17] = tested on: Pseudomonas syringae pv. tomato str. DC3000; test: Antibacterial activity against Pseudomonas syringae DC3000 after 24 hrs by agar diffusion assay; assay type: functional
[18] = tested on: Mycolicibacterium smegmatis; test: Antibacterial activity against Mycobacterium smegmatis after 24 hrs by agar diffusion assay; assay type: functional, organism-based
[19] = tested on: Pseudomonas fluorescens; test: Antibacterial activity against Pseudomonas fluorescence A506 after 24 hrs by agar diffusion assay; assay type: functional, organism-based
[20] = tested on: Pseudomonas aeruginosa; test: Antibacterial activity against Pseudomonas aeruginosa isolate I-10968 after 24 hrs by agar diffusion assay; assay type: functional, organism-based; method in brief: as §1
[21] = tested on: Staphylococcus aureus; test: Antibacterial activity against methicillin-resistant Staphylococcus aureus isolate LT-1334 after 24 hrs by agar diffusion assay; assay type: functional, organism-based; method in brief: as §2
[22] = tested on: Escherichia coli; test: Antibacterial activity against Escherichia coli isolate O-19592 after 24 hrs by agar diffusion assay; assay type: functional, organism-based; method in brief: as §1
[23] = tested on: Bacillus subtilis; test: Antibacterial activity against Bacillus subtilis 168 after 24 hrs by agar diffusion assay; assay type: functional, organism-based; conditions: subsp. subtilis str. 168
[24] = tested on: Stenotrophomonas maltophilia; test: Antibacterial activity against Stenotrophomonas maltophilia isolate I-10717 after 24 hrs by agar diffusion assay; assay type: functional, organism-based; method in brief: as §1
[25] = tested on: Citrobacter freundii; test: Antibacterial activity against Citrobacter freundii isolate I-11090 after 24 hrs by agar diffusion assay; assay type: functional, organism-based; method in brief: as §1
[26] = tested on: Rhodococcus fascians; test: Antibacterial activity against Rhodococcus fascians A44A after 24 hrs by agar diffusion assay; assay type: functional, organism-based; conditions: Rhodococcoides fascians
[27] = tested on: Priestia megaterium; test: Antibacterial activity against Bacillus megaterium Km after 24 hrs by agar diffusion assay; assay type: functional, organism-based
[28] = tested on: Enterococcus faecium; test: Antibacterial activity against Enterococcus faecium isolate I-11054 after 24 hrs by agar diffusion assay; assay type: functional, organism-based; method in brief: as §1
[29] = tested on: Escherichia coli; test: Antibacterial activity against Escherichia coli isolate I-11276b after 24 hrs by agar diffusion assay; assay type: functional, organism-based; method in brief: as §1
[30] = tested on: Arthrobacter crystallopoietes; test: Antibacterial activity against Arthrobacter crystallopoietes DSM 20117 after 24 hrs by microtiter plate broth dilution assay; conditions: Crystallibacter crystallopoietes, DSM 20117, 24 h
[31] = tested on: Agrobacterium tumefaciens; test: Antibacterial activity against Agrobacterium tumefaciens B6 after 24 hrs by agar diffusion assay; assay type: functional, organism-based
[32] = tested on: Enterococcus faecium; test: Antibacterial activity against Enterococcus faecium isolate I-11305b after 24 hrs by agar diffusion assay; assay type: functional, organism-based; method in brief: as §1

## CCCCCCC[C@@H](O)CC(=O)N[C@H](CC(C)C)C(=O)N[C@H](CC(=O)O)C(=O)N[C@H](CCC(N)=O)C(=O)N[C@H](C(=O)N[C@H](CC(C)C)C(=O)N[C@H](CCC(N)=O)C(=O)N[C@@H]1COC(=O)[C@H]([C@@H](C)CC)NC(=O)[C@@H](CO)NC(=O)[C@H](CC(C)C)NC(=O)[C@H](CC(C)C)NC1=O)[C@H](C)CC
[1]
  Activity: inactive
[2]
  Activity: inactive
[3]
  Activity: inactive
[4]
  Activity: inactive
[5]
  Activity: inactive
[6]
  Activity: inactive
[7]
  Activity: inactive
[8]
  Activity: inactive
[9]
  Activity: inactive
[10]
  Activity: inactive
[11]
  Activity: inactive
[12]
  Activity: inactive
[13]
  Activity: inactive
[14]
  Activity: inactive
[15]
  Activity: inactive
[16]
  Activity: inactive
[17]
  Activity: inactive
[18]
  Activity: inactive
[19]
  Activity: inactive
[20]
  Activity: inactive
[21]
  Activity: inactive
[22]
  Activity: inactive
[23]
  Activity: inactive
[24]
  Activity: inactive
[25]
  Activity: inactive
[26]
  Activity: inactive
[27]
  Activity: inactive
[28]
  Activity: inactive
[29]
  Activity: inactive
[30]
  MIC: 32 µg/mL (≈ 22.9 µM)
[31]
  Activity: inactive
[32]
  Activity: inactive
